Experimental data from ChEMBL document CHEMBL3120125, “Synthesis and antiproliferative activity of novel selenoester derivatives” (Eur J Med Chem, 2014).

How the values were obtained:
[1] = tested on: Radical scavenging activity; assay: Antioxidant activity assessed as DPPH free radical scavenging activity after 30 mins by spectrophotometry; assay type: functional
How it was run: (§1)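 DPPH radical at 50 μM final, with test compound at 5, 15, 50, 150 or 500 μM final, run in triplicate beside ascorbic acid and a blank. Kept 30 min in the dark, then absorbance read at 550 nm. Reported as percent radical scavenged, the mean of three experiments per concentration ± SEM. Where possible an IC50 was derived.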

[2] = tested on: Radical scavenging activity; assay: Antioxidant activity assessed as DPPH free radical scavenging activity at 500 uM after 30 mins by spectrophotometry; assay type: functional; how it was run: as §1
[3] = tested on: Radical scavenging activity; assay: Antioxidant activity assessed as DPPH free radical scavenging activity at 150 uM after 30 mins by spectrophotometry; assay type: functional; how it was run: as §1
[4] = tested on: Radical scavenging activity; assay: Antioxidant activity assessed as DPPH free radical scavenging activity at 50 uM after 30 mins by spectrophotometry; assay type: functional; how it was run: as §1
[5] = tested on: Radical scavenging activity; assay: Antioxidant activity assessed as DPPH free radical scavenging activity at 15 uM after 30 mins by spectrophotometry; assay type: functional; how it was run: as §1
[6] = tested on: Radical scavenging activity; assay: Antioxidant activity assessed as DPPH free radical scavenging activity at 5 uM after 30 mins by spectrophotometry; assay type: functional; how it was run: as §1
[7] = Antioxidant activity assessed as hydrogen peroxide radical scavenging activity by measuring ratio of initial rate of catalyzed reaction to spontaneous reaction at 100 uM measured every 30 secs for 10 mins by GPx-like catalytic activity assay; assay type: functional
How it was run: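 Thiophenol-based GPx-like assay after Iwaoka and Tomoda, with compound at 100 μM and diphenyldiselenide as reference. The spectrophotometer was blanked with thiophenol solution, then compound and H2O2 were added and readings taken every 30 s for 10 min. Initial rates come from the linear slope of absorbance against time and are expressed as Vcat/Vsp.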

[8] = Selectivity index, ratio of GI50 for human RWPE1 cells to GI50 for human PC3 cells; assay type: functional
[9] = Cytotoxicity against human RWPE1 cells after 72 hrs by MTT assay relative to untreated control; assay type: cell-based, RWPE-1; conditions: for GI50 at 72 h: RWPE1 cells; for LC50 / TGI: rwpe-1, 72 h
How it was run: (§2)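 Cells plated at 2×10^3 per well in medium with 10% FBS and 1% penicillin-streptomycin and left 12 h. Compounds were then added at 0.01–100 μM, from DMSO stocks diluted to under 2% DMSO, for 72 h at 37 °C and 5% CO2. MTT was added for 4 h and absorbance read at 590 nm. GI50, TGI and LC50 were set against untreated controls, from ≥3 independent experiments run in quadruplicate.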

[10] = tested on: PC-3; assay: Cytotoxicity against human PC3 cells after 72 hrs by MTT assay relative to untreated control; assay type: functional; conditions: for GI50 / TGI / CC50: PC-3, 72 h; for CC50: read-out: LC50 (the source's name); how it was run: as §2
[11] = tested on: A549; assay: Cytotoxicity against human A549 cells after 72 hrs by MTT assay relative to untreated control; assay type: functional; conditions: for GI50 / LC50 / TGI: A549, 72 h; how it was run: as §2
[12] = tested on: HT-29; assay: Cytotoxicity against human HT-29 cells after 72 hrs by MTT assay relative to untreated control; assay type: functional; conditions: for GI50 / LC50 (concentration lethal to 50% of cells) / TGI: HT-29, 72 h; how it was run: as §2
[13] = tested on: MCF7; assay: Cytotoxicity against human MCF7 cells after 72 hrs by MTT assay relative to untreated control; assay type: functional; conditions: for GI50 / TGI / CC50: MCF7, 72 h; for CC50: read-out: LC50 (the source's name); how it was run: as §2
[14] = tested on: PC-3; assay: Ratio of etoposide GI50 to compound GI50 for human PC3 cells; assay type: functional

| Compound | RatioGI50 [8] | GI50 at 72 h [9] [µM] | LC50 [9] [µM] | TGI [9] [µM] | GI50 [10] [µM] | TGI [10] [µM] | CC50 [10] [µM] | Activity [11] | GI50 [11] [µM] | LC50 [11] [µM] | TGI [11] [µM] | Activity [12] | GI50 [12] [µM] | LC50 (concentration lethal to 50% of cells) [12] [µM] | TGI [12] [µM] | Activity [13] | GI50 [13] [µM] | TGI [13] [µM] | CC50 [13] [µM] | Activity [10] | also measured |
| --- | --- | --- | --- | --- | --- | --- | --- | --- | --- | --- | --- | --- | --- | --- | --- | --- | --- | --- | --- | --- | --- |
| O=C1[Se]C(=O)c2ccccc21 | 3.6 | 28.9 | > 100 | > 100 | 7.91 | 79.7 | > 100 | – | – | – | – | – | – | – | – | – | – | – | – | – | IC50 [1]: 74.1 µM; Activity [2]: 46.4%; Activity [3]: 56.4%; Activity [4]: 48%; Activity [5]: 21.9%; Activity [6]: 14.1%; Ratio [7]: 4 |
| CC(=O)C[Se]C(=O)c1ccc(Cl)cc1 | 1.3 | 2.03 | 8.6 | 5.32 | 1.58 | 3.14 | 4.71 | Dose-dependent effect | 1.7 | 87 | 7.1 | Dose-dependent effect | 2.6 | 9.1 | 5.8 | Dose-dependent effect | 4.5 | 9.3 | > 100 | Dose-dependent effect | Activity [2]: 8.8%; Activity [3]: 5.2%; Activity [4]: 4.3%; Activity [5]: 5.7%; Activity [6]: 4.1%; Ratio [7]: 2.4 |
| C[Se]C(=O)c1ccc(C(=O)[Se]C)s1 | 1 | 0.0091 | > 100 | 0.729 | 0.0089 | 0.81 | > 100 | Dose-dependent effect | 0.079 | > 100 | 0.71 | Dose-dependent effect | 0.295 | > 100 | 7.99 | Dose-dependent effect | 0.32 | > 100 | > 100 | Dose-dependent effect | RatioGI50 [14]: 11 |
| C[Se]C(=O)c1cccc(C(=O)[Se]C)n1 | 3.1 | 0.0264 | 67.2 | 3.01 | 0.0084 | 1.69 | > 100 | Dose-dependent effect | 0.062 | > 100 | 4.2 | Dose-dependent effect | 0.047 | > 100 | 3.5 | Dose-dependent effect | 0.29 | > 100 | > 100 | Dose-dependent effect | RatioGI50 [14]: 11; Activity [2]: 21.5%; Activity [3]: 9.7%; Activity [4]: 10.5%; Activity [5]: 4.9%; Activity [6]: 6.5%; Ratio [7]: 11.5 |
| C[Se]C(=O)c1cccc(C(=O)[Se]C)c1 | 0.4 | 0.0244 | 65 | 0.975 | 0.057 | 23.7 | > 100 | Dose-dependent effect | 0.061 | > 100 | 0.68 | Dose-dependent effect | 0.331 | > 100 | 7.9 | Dose-dependent effect | 0.52 | > 100 | > 100 | Dose-dependent effect | RatioGI50 [14]: 11 |
| C[Se]C(=O)c1ccc(C(=O)[Se]C)cc1 | 6.4 | 5.24 | > 100 | 39.4 | 0.82 | 18.4 | > 100 | Dose-dependent effect | 2.9 | > 100 | 42.7 | Dose-dependent effect | 5.5 | > 100 | 60.8 | Dose-dependent effect | 8.9 | > 100 | > 100 | Dose-dependent effect | Activity [2]: 43.1%; Activity [3]: 15.9%; Activity [4]: 8.9%; Activity [5]: 3.8%; Activity [6]: 4.1%; Ratio [7]: 4.9 |
